Measured values reported in ChEMBL document CHEMBL1128448, “Synthesis and antifungal activity of new azole derivatives containing an N-acylmorpholine ring” (1995).
Values after ≈ are worked out from the molar mass of the structure shown.

What was measured:
Candida tropicalis [1] = test: Evaluation of In vitro antifungal activity against Candida tropicalis 50 by broth macro dilution method; assay type: functional
Summary of the method: (§1)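 Yeast MIC and MFC by broth macrodilution per NCCLS M27-P in RPMI-1640 buffered with 0.165 M MOPS. Fluconazole in sterile water, other drugs in DMSO. C. parapsilosis ATCC 22019 is the reference strain in each run. MIC is the lowest concentration with turbidity ≤ the 80% inhibition standard. For MFC, 0.04 mL from clear tubes is plated on Sabouraud agar; MFC is the lowest concentration giving ≤1 colony.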

Candida tropicalis [2] = test: In vitro evaluation of minimum inhibitory concentration against Candida tropicalis 2.11; assay type: functional; details: Candida tropicalis; read-out: MIC
Summary of the method: (§2)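 Stocks are 800 μg/mL in 50% ethanol. Each plate gets 10 μL of inoculum at 10^5 cfu/mL. Incubation at 25 °C, 48 h for yeasts and 120 h for dermatophytes and molds. Organisms are ATCC strains or clinical isolates.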

Cryptococcus neoformans [3] = test: Evaluation of In vitro antifungal activity against Cryptococcus neoformans 74 by broth macro dilution method; assay type: functional; summary of the method: as §1
Cryptococcus neoformans [4] = test: Evaluation of In vitro antifungal activity against Cryptococcus neoformans 87 by broth macro dilution method; assay type: functional; summary of the method: as §1
Mus sp. [5] = test: In vivo evaluation of % survival rate after peroral administration on 3rd day at dose 0.5 mg/kg; assay type: functional; details: route oral
Mus sp. [6] = test: In vivo evaluation of % survival rate after peroral administration on 3rd day at dose 1 mg/kg; assay type: functional; details: Mus sp., po
Mus sp. [7] = test: In vivo evaluation of % survival rate after peroral administration on 5th day at dose 0.5 mg/kg; assay type: functional; details: route oral
Mus sp. [8] = test: In vivo evaluation of % survival rate after peroral administration on 5th day at dose 1 mg/kg; assay type: functional; details: Mus sp., po
Mus musculus = test: In vivo evaluation of % survival rate after peroral administration on 7th day at dose 0.5 mg/kg; assay type: functional; details: route oral
Mus sp. [9] = test: In vivo evaluation of % survival rate after peroral administration on 7th day at dose 1 mg/kg; assay type: functional; details: Mus sp., po
Mus sp. [10] = test: In vivo evaluation of % survival rate after peroral administration on 9th day at dose 0.5 mg/kg; assay type: functional; details: Mus sp., po
Mus sp. [11] = test: In vivo evaluation of % survival rate after peroral administration on 9th day at dose 1 mg/kg; assay type: functional; details: route oral, 1 mg/kg
Microsporum canis = test: In vitro evaluation of minimum inhibitory concentration against Microsporum canis 47; assay type: functional; summary of the method: as §2
Nannizzia gypsea = test: In vitro evaluation of minimum inhibitory concentration against Microsporum gypseum 22; assay type: functional; summary of the method: as §2
Rattus norvegicus [12] = test: In vivo evaluation of antifungal activity against vaginal candidosis in rat at dose 0.1 mg/kg on 10th day; assay type: functional
Summary of the method: (§3)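 Groups of 10 female Wistar rats given estradiol 25 mg/kg sc on day -5, then vaginally inoculated with C. albicans on day 0. Infection is confirmed by culture of day-3 swabs. Compound is dosed orally once daily on days 3–5; controls get vehicle. Cure is scored by culture of vaginal swabs taken on days 10 and 15.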

Rattus norvegicus [13] = test: In vivo evaluation of antifungal activity against vaginal candidosis in rat at dose 0.1 mg/kg on 15th day; assay type: functional; summary of the method: as §3
Rattus norvegicus [14] = test: In vivo evaluation of antifungal activity against vaginal candidosis in rat at dose 0.25 mg/kg on 10th day; assay type: functional
Summary of the method: (§4)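 Groups of 10 female Wistar rats given estradiol 25 mg/kg sc on day -5, infected intravaginally with C. albicans by sterile swab on day 0; infection confirmed on day 3 by swab culture (TSB, then Sabouraud agar). Oral dosing once daily on days 3, 4, 5; vehicle controls. Vaginal swabs cultured on days 10 and 15; read-out % cured (culture-negative).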

Nakaseomyces glabratus [15] = test: Evaluation of In vitro antifungal activity against Torulopsis glabrata 78 by broth macro dilution method; assay type: functional; summary of the method: as §1
Nakaseomyces glabratus [16] = test: In vitro evaluation of minimum inhibitory concentration against Torulopsis glabrata 78; assay type: functional; summary of the method: as §2
Trichophyton benhamiae = test: In vitro evaluation of minimum inhibitory concentration against Trichophyton mentagrophytes 23; assay type: functional, Arthroderma benhamiae; details: Trichophyton benhamiae; read-out: MIC; summary of the method: as §2
Trichophyton rubrum = test: In vitro evaluation of minimum inhibitory concentration against Trichophyton rubrum 90; assay type: functional; summary of the method: as §2
Rhodotorula mucilaginosa = test: In vitro evaluation of minimum inhibitory concentration against Rhodotorula rubra 16; assay type: functional; details: Rhodotorula mucilaginosa; read-out: MIC; summary of the method: as §2
Kluyveromyces marxianus = test: In vitro evaluation of minimum inhibitory concentration against Candida pseudotropicalis 13; assay type: functional; details: Kluyveromyces marxianus; read-out: MIC; summary of the method: as §2
Pichia kudriavzevii = test: Evaluation of In vitro antifungal activity against Candida krusei C64 by broth macro dilution method; assay type: functional; summary of the method: as §1
Candida parapsilosis [17] = test: Evaluation of In vitro antifungal activity against Candida parapsilosis 2.07 by broth macro dilution method; assay type: functional; details: Lodderomyces parapsilosis; summary of the method: as §1
Candida parapsilosis [18] = test: Evaluation of In vitro antifungal activity against Candida parapsilosis ATCC 141095 by broth macro dilution method; assay type: functional; details: Lodderomyces parapsilosis; summary of the method: as §1
Aspergillus flavus = test: In vitro evaluation of minimum inhibitory concentration against Aspergillus flavus 19; assay type: functional; details: Aspergillus flavus; read-out: MIC; summary of the method: as §2
Candida albicans [19] = test: Evaluation of In vitro antifungal activity against Candida albicans C56 by broth macro dilution method; assay type: functional; summary of the method: as §1
Rattus norvegicus [20] = test: In vivo evaluation of antifungal activity against vaginal candidosis in rat at dose 0.25 mg/kg on 15th day; assay type: functional; summary of the method: as §4
Candida albicans [21] = test: Evaluation of In vitro antifungal activity against Candida albicans 60 by broth macro dilution method

**Q.** C[C@@H](NC(=O)c1ccc(C(F)(F)F)cc1)[C@](O)(Cn1cncn1)c1ccc(F)cc1F was tested. Which MIC (Candida tropicalis [1]) did it give?
**A.** 1 µg/mL (≈ 2.27 µM)

**Q.** And the MIC (Candida tropicalis [2])?
**A.** 80 µg/mL (≈ 182 µM)

**Q.** And the MFC (Cryptococcus neoformans [3])?
**A.** > 64 µg/mL

**Q.** What about the MIC (Cryptococcus neoformans [3]) of the same molecule?
**A.** < 0.031 µg/mL

**Q.** And the MFC (Cryptococcus neoformans [4])?
**A.** > 64 µg/mL

**Q.** And the MIC (Cryptococcus neoformans [4])?
**A.** 0.5 µg/mL (≈ 1.14 µM)

**Q.** What about the survival at 0.5 mg/kg (Mus sp. [5]) of the same molecule?
**A.** 100%

**Q.** What about the survival at 1 mg/kg (Mus sp. [6]) of the same molecule?
**A.** 100%

**Q.** And the survival at 0.5 mg/kg (Mus sp. [7])?
**A.** 100%

**Q.** And the survival at 1 mg/kg (Mus sp. [8])?
**A.** 100%

**Q.** What about the survival at 0.5 mg/kg (Mus musculus) of the same molecule?
**A.** 95%

**Q.** What about the survival at 1 mg/kg (Mus sp. [9]) of the same molecule?
**A.** 100%

**Q.** And the survival at 0.5 mg/kg (Mus sp. [10])?
**A.** 70%

**Q.** What about the Survival (Mus sp. [11]) of the same molecule?
**A.** 100%

**Q.** What about the MIC (Microsporum canis) of the same molecule?
**A.** 20 µg/mL (≈ 45.4 µM)

**Q.** What about the MIC (Nannizzia gypsea) of the same molecule?
**A.** 10 µg/mL (≈ 22.7 µM)

**Q.** What about the Cure rate (Rattus norvegicus [12]) of the same molecule?
**A.** 0%

**Q.** What about the Cure rate (Rattus norvegicus [13]) of the same molecule?
**A.** 20%

**Q.** And the Cure rate (Rattus norvegicus [14])?
**A.** 100%

**Q.** And the MFC (Nakaseomyces glabratus [15])?
**A.** > 64 µg/mL

**Q.** What about the MIC (Nakaseomyces glabratus [15]) of the same molecule?
**A.** 8 µg/mL (≈ 18.2 µM)

**Q.** What about the MIC (Nakaseomyces glabratus [16]) of the same molecule?
**A.** 20 µg/mL (≈ 45.4 µM)

**Q.** What about the MIC (Trichophyton benhamiae) of the same molecule?
**A.** 40 µg/mL (≈ 90.8 µM)

**Q.** And the MIC (Trichophyton rubrum)?
**A.** 10 µg/mL (≈ 22.7 µM)

**Q.** And the MIC (Rhodotorula mucilaginosa)?
**A.** 1.25 µg/mL (≈ 2.84 µM)

**Q.** And the MIC (Kluyveromyces marxianus)?
**A.** 40 µg/mL (≈ 90.8 µM)

**Q.** And the MFC (Pichia kudriavzevii)?
**A.** 16 µg/mL (≈ 36.3 µM)

**Q.** And the MIC (Pichia kudriavzevii)?
**A.** 4 µg/mL (≈ 9.08 µM)

**Q.** And the MFC (Candida parapsilosis [17])?
**A.** 64 µg/mL (≈ 145 µM)

**Q.** And the MIC (Candida parapsilosis [17])?
**A.** 0.063 µg/mL (≈ 0.143 µM)

**Q.** And the MFC (Candida parapsilosis [18])?
**A.** 32 µg/mL (≈ 72.7 µM)

**Q.** What about the MIC (Candida parapsilosis [18]) of the same molecule?
**A.** 1 µg/mL (≈ 2.27 µM)

**Q.** What about the MIC (Aspergillus flavus) of the same molecule?
**A.** 20 µg/mL (≈ 45.4 µM)

**Q.** What about the MFC (Candida albicans [19]) of the same molecule?
**A.** > 64 µg/mL

**Q.** And the MIC (Candida albicans [19])?
**A.** < 0.031 µg/mL

**Q.** What about the Cure rate (Rattus norvegicus [20]) of the same molecule?
**A.** 100%

**Q.** And the MFC (Candida albicans [21])?
**A.** > 64 µg/mL
